From ChEMBL document CHEMBL1759916, “Bicyclo[2.2.2]octyltriazole inhibitors of 11β-hydoxysteroid dehydrogenase type 1. Pharmacological agents for the treatment of metabolic syndrome” (Bioorg Med Chem Lett, 2011)

Assays:
Mus musculus [1] = assay: Inhibition of 11beta-HSD1 in ICR mouse assessed as inhibition of conversion of [3H]-cortisone to [3H]-cortisol at 10 mg/kg, po administered 16 hrs before [3H]-cortisone challenge; format: functional
Outline: (§1)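 Mouse pharmacodynamic model. Compound given 10 mg/kg PO, then 3H-cortisone by tail vein injection 1, 4 or 16 h after dosing. […] Plasma compound levels were measured after the PD studies.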

Mus musculus [2] = assay: Inhibition of 11beta-HSD1 in ICR mouse assessed as inhibition of conversion of [3H]-cortisone to [3H]-cortisol at 10 mg/kg, po administered 4 hrs before [3H]-cortisone challenge; format: functional; outline: as §1
[3] = target: 11-beta-hydroxysteroid dehydrogenase 1 (Mus musculus, UniProt P50172); assay: Inhibition of mouse 11beta-HSD1 expressed in CHO-K1 cells assessed as conversion of [3H]-cortisone to [3H]-cortisol by scintillation proximity assay; format: cell-based
11-beta-hydroxysteroid dehydrogenase 1 (Mus musculus, UniProt P50172), sequence (P50172 whole entry): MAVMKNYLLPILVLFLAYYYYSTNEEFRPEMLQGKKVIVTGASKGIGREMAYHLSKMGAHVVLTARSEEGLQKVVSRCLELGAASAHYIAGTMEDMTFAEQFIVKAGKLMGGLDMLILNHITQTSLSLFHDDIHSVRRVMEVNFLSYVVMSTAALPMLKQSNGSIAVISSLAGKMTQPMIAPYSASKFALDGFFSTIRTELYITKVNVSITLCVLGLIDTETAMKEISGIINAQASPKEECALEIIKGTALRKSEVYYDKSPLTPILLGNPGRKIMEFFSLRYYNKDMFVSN

[4] = target: T1, 11-beta-hydroxysteroid dehydrogenase type 2 (Mus musculus, UniProt P51661); assay: Inhibition of mouse 11beta-HSD2 expressed in CHO-K1 cells assessed as conversion of [3H]-cortisol to [3H]-cortisone by scintillation proximity assay; format: cell-based
T1 sequence (P51661 whole entry): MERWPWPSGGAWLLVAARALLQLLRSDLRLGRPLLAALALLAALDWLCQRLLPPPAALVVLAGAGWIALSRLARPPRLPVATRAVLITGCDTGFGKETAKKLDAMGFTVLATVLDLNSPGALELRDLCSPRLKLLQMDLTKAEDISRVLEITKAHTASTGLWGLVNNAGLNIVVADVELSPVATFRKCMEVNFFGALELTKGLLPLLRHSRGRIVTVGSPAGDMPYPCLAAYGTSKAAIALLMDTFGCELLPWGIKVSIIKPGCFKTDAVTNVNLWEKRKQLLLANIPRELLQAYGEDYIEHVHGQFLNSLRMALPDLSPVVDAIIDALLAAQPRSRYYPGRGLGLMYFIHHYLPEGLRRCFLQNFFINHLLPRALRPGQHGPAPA
Outline: (§2)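 Scintillation proximity assay (SPA). IC50 values are the average of two determinations.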

[5] = target: 11-beta-hydroxysteroid dehydrogenase 1 (Homo sapiens, UniProt P28845); assay: Inhibition of human 11beta-HSD1 expressed in CHO-K1 cells assessed as conversion of [3H]-cortisone to [3H]-cortisol by scintillation proximity assay; format: cell-based; outline: as §2
11-beta-hydroxysteroid dehydrogenase 1 (Homo sapiens, UniProt P28845), sequence (P28845 whole entry): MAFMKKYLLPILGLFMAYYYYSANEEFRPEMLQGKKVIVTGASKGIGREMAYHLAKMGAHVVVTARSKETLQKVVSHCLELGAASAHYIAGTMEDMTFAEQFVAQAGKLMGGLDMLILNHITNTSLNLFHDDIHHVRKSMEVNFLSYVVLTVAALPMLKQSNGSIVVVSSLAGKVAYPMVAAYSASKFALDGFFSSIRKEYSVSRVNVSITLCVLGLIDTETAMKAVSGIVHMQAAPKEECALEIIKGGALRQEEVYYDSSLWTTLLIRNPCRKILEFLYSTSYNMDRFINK

[6] = target: T2, 11-beta-hydroxysteroid dehydrogenase type 2 (Homo sapiens, UniProt P80365); assay: Inhibition of human 11beta-HSD2 expressed in CHO-K1 cells assessed as conversion of [3H]-cortisol to [3H]-cortisone by scintillation proximity assay; format: cell-based
T2 sequence (P80365 whole entry): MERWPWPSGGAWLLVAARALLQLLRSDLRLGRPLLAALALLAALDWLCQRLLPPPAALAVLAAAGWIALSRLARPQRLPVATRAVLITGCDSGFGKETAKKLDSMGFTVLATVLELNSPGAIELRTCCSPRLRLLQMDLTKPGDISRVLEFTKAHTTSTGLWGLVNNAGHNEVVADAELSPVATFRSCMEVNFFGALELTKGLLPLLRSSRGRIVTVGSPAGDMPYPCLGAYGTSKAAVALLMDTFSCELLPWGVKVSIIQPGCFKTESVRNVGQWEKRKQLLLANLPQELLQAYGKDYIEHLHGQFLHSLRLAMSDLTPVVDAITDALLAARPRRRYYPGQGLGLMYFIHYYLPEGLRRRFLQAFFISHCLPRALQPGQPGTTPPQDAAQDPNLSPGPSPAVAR

[7] = target: T3, Nuclear receptor subfamily 1 group I member 2 (Homo sapiens, UniProt O75469); assay: Activation of PXR
T3 sequence (O75469 whole entry): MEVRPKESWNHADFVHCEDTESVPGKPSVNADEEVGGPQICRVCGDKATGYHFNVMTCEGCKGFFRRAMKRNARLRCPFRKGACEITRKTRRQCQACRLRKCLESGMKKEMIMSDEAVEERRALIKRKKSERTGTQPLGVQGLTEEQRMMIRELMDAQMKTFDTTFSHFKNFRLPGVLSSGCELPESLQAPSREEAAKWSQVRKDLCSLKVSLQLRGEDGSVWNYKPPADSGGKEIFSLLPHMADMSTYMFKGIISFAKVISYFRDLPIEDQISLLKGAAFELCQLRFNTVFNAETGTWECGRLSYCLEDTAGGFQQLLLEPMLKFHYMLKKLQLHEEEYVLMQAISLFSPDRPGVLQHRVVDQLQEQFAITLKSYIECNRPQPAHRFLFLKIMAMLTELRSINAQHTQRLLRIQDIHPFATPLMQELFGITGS
Outline: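 Cyp induction potential assessed in human liver microsomes; read out as human PXR activation, with test compound at 10 μM.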

Compound	inhibition in vivo at 10 mg/kg (Mus musculus [1]) [%]	inhibition in vivo at 10 mg/kg (Mus musculus [2]) [%]	IC50 [3] [nM]	IC50 [4] [nM]	IC50 [5] [nM]	IC50 [6] [nM]	Activity [7]
COCCCCC12CCC(c3nnc(-c4ccccc4C(F)(F)F)n3C)(CC1)CC2	1	76	2	> 4000	2	4000	–
Cn1c(-c2ccccc2C(F)(F)F)nnc1C12CCC(CCS(C)(=O)=O)(CC1)CC2	63	96	4.1	> 4000	11	> 4000	–
CCS(=O)(=O)CCCCC12CCC(c3nnc(-c4ccccc4C(F)(F)F)n3C)(CC1)CC2	58	90	1.8	> 4000	1.6	> 4000	–
Cn1c(-c2ccccc2C(F)(F)F)nnc1C12CCC(CCS(=O)(=O)c3ccc(F)cc3)(CC1)CC2	2	63	1.8	> 4000	5.5	> 4000	–
CC[S+]([O-])CCC12CCC(c3nnc(-c4ccccc4C(F)(F)F)n3C)(CC1)CC2 (stereo not drawn)	72	90	10	> 4000	4.1	> 4000	–
Cn1c(-c2ccccc2C(F)(F)F)nnc1C12CCC(CCS(=O)(=O)CC(F)(F)F)(CC1)CC2	67	74	1.5	> 4000	3.7	1600	–
Cn1c(-c2ccccc2C(F)(F)F)nnc1C12CCC(COc3ccc(Cl)cc3)(CC1)CC2	77	98	1.5	–	1.1	–	Active
Cn1c(-c2ccccc2C(F)(F)F)nnc1C12CCC(CCS(=O)(=O)c3ccccc3)(CC1)CC2	6	69	1.6	> 4000	4.4	> 4000	–
CCOCC12CCC(c3nnc(-c4ccccc4C(F)(F)F)n3C)(CC1)CC2	3	44	2	> 4000	4	> 4000	–
